Laboratory results: ChEMBL document CHEMBL4513216, “Probing the Open Global Health Chemical Diversity Library for Multistage-Active Starting Points for Next-Generation Antimalarials” (ACS Infect Dis, 2020)

Assay: Toxicity liver stage against HepG2, at 10uM
Format: cell-based
Parameters: test concentration 10 uM, cell line HepG2-A16-CD81EGFP
Settings: human, HepG2-A16-CD81EGFP cells; read-out: INHIBITION
Summary of the method: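 Uninfected HepG2-A16-CD81EGFP cells, 3 × 10^3 per well, 1536-well, plated on prespotted compound at 10 μM final, parasite-free screening media added to match infected plates; puromycin 10 μM positive, DMSO 0.5% negative; run in parallel with 48 h PbLuc assay at 37 °C, 5% CO2; viability by CellTiter-Glo luminescence, normalized to controls.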

Row | SMILES | cytotoxicity at 10 µM [%]
1 | Cc1ncoc1C(=O)N1CCOC(Cc2ccccc2)C1 (stereo not given) | 2.23
2 | CC1(C)CNC(=O)CN(C(=O)COc2ccccc2)C1 | 1.4
3 | COC1CCN(C(=O)Nc2ccccc2)CC(=O)N(C)c2ccccc21 (stereo not given) | 2.94
4 | CC(C)CCN1C(=O)C2(NC(=O)c3ccccc3O2)c2ccccc21 (stereo not given) | 4.02
5 | O=C(c1nc(Cc2c[nH]c3ccccc23)no1)N1CCCCC1 | 6.04
6 | Cc1cc(C)nc(NCCC(=O)Nc2ccc(Cn3cncn3)cc2)n1 | -2.82
7 | CCCS(=O)(=O)NCC1OCCc2cn(CC3CCOCC3)nc21 (stereo not given) | -5.6
8 | CCC(C)NC(=O)Cn1c(Nc2cc(C)cc(C)c2)nc(C)cc1=O (stereo not given) | 9.91
9 | COCCNC(=O)c1cc2c(nc1O)CC(c1cccs1)CC2=O (stereo not given) | 11.9
10 | Cc1cc(O)c(OCC(=O)Nc2nc3c(s2)CCCCC3)cn1 | 3.93
11 | Cn1ccnc1-c1nc(N2CCCCC2)ncc1-c1ccccc1F | 12.4
12 | Cc1ccc2nc(C)cc(NCCNS(=O)(=O)c3cn(C)nc3C)c2c1 | 8.06
13 | COC(=O)CNC(=O)c1nc(-c2ccccc2OC)c2cnccn12 | 8.6
14 | CC(C)NC(=O)N1CCCCC1c1nnc2n1CCNC2 (stereo not given) | 14.3
15 | O=C(NCc1nnc2n1CCCCC2)N(CC1CCOC1)C1CC1 (stereo not given) | 5.63
16 | O=C(c1cc(Br)c[nH]1)N1CCN(Cc2ccco2)CC1 | -64.2
17 | CN(Cc1ccc(F)c(F)c1)C(=O)CCc1nc(-c2nnc[nH]2)no1 | -43.6
18 | CC(C)CCc1noc(C[S+]([O-])CC(=O)NCc2ccccc2)n1 (stereo not given) | 5.28
19 | CC(C)CC(C#N)NC(=O)CCNC(=O)C(C)(C)C (stereo not given) | -3.3
20 | Cc1ccc(C(=O)NCC(C)Cn2ccnc2C)c(=O)[nH]1 (stereo not given) | -0.89
21 | CCc1nc(NC(=O)Cc2csc(-c3nnc[nH]3)n2)sc1C | -45.1
22 | CC(C)c1nc(CN(C)S(=O)(=O)c2cccs2)cs1 | -48.8
23 | CCn1cc(CN2CCCN(C(=O)C3(C)CCOCC3)CC2)cn1 | -45.4
24 | CCOc1c(F)cccc1C(=O)N(c1cccnc1)C(C)C | 1.52
25 | CNC(=O)NC(=O)CSC(C)c1ccccc1F (stereo not given) | -14.4
26 | Cc1cc(C2CCCN2C(=O)NCc2cccnc2)on1 (stereo not given) | 0.458
27 | O=C(NCC1CCCCC1)NC1CCCc2c1cnn2CCO (stereo not given) | -2.92

Row | SMILES | cytotoxicity at 10 µM [%]
28 | O=C(CN1C(=O)c2ccccc2CS1(=O)=O)c1ccc(Cl)cc1 | 4.17
29 | CC(=O)c1cccc(OCCCC(=O)N(C)Cc2cnc(C)s2)c1 | 14.2
30 | N#Cc1cccc(OCCN2CCCC2C(=O)N2CCSCC2)c1 (stereo not given) | 9.06
31 | CC(C)(C)OC(=O)N1CCCc2ccc(NCc3ccon3)cc21 | 10.9
32 | Cc1ccc(C2CN(C(=O)c3c(C)cc(C)[nH]c3=O)CCO2)c(C)c1 (stereo not given) | -19.8
33 | CS(=O)(=O)CCC(=O)N(Cc1c(F)cccc1F)C1CCCC1 | -12.9
34 | CN(Cc1ccco1)C(=O)c1ccc(=O)n(C)c1 | -47.5
35 | O=C(Nc1ccc2c(c1)C(=O)NC2)c1ccc(S(=O)(=O)C(F)(F)F)cc1 | 36.9
36 | CN(C1CCN(c2ccccn2)CC1)S(=O)(=O)N1CCOCC1 | -5.23
37 | O=C(CN(Cc1ccccc1)CC1CCOCC1)NC(=O)NC1CC1 | -6.49
38 | CN(C(=O)Cc1ccc(NC(=O)NC2CCC2)cc1)c1ccccc1 | -6.11
39 | COc1cccc(NC(=O)N2CC[C@@H]3CN(C)S(=O)(=O)[C@@H]3CC2)c1 | 7.3
40 | COCCNC(=O)[C@H]1CN(c2ncccn2)C[C@H]2OCC[C@@H]12 | -80.7
41 | O=C1CC2(CCN(Cc3ccsc3)C2)CN1c1ccc2c(c1)OCO2 (stereo not given) | -75
42 | CC(=O)N1CCC2(CC1)CCN(C(=O)c1cccc(C(F)(F)F)c1)C2 | -74.5
43 | CN(CCO)C[C@@H]1CN(C2CCN(c3ccccc3Cl)CC2)C[C@@H]1CO | -9.22
44 | Cc1nn(C)c2nc(N3CCC(C(O)c4ccccn4)CC3)sc12 (stereo not given) | 22.2
45 | CCc1nc(CCNS(=O)(=O)c2cccc(C(=O)N(C)CC)c2)cs1 | -36.2
46 | COCCn1c(=O)n(Cc2cccc(F)c2F)c2cc(C(=O)O)ccc21 | 9.15
47 | COc1nc2c(cc1C(=O)NCc1noc(-c3ccco3)n1)CCC2 | -6.04
48 | CN1CC2(CCCN(Cc3ccc(Oc4ccccc4)cc3)C2)OC1=O (stereo not given) | 15.8
49 | O=C(CCC(=O)N1CCNC(=O)C1c1cccc(F)c1)NC1CCCC1 (stereo not given) | 2.68
50 | COc1ccccc1OC1(C(=O)O)CCN(c2ncnc(C)c2C)CC1 | -11.2
51 | CNc1nc(C(=O)N2C[C@@H]3CCN(C)[C@@H]3C2)cs1 | -10.8
52 | COc1cc(C)ccc1S(=O)(=O)N[C@H]1CN(C(C)=O)C[C@@H]1C1CC1 | 5.71
53 | N#Cc1cccc(Oc2ccc(CN3CCCC3)cc2Cl)n1 | -16
54 | Cc1cc(N2CCCC(N(C)C)C2)n2nccc2n1 (stereo not given) | -43.4

Row | SMILES | cytotoxicity at 10 µM [%]
55 | CCN1CCC(CC(=O)N(C)CC(=O)c2ccc(O)cc2)CC1 | 1.73
56 | Cc1nccc(N[C@H]2CN(C(=O)CCN3CCCC3=O)C[C@@H]2C(C)C)n1 | -6.3
57 | CC(CCc1ccc(O)cc1)NC1CCN(S(C)(=O)=O)CC1 (stereo not given) | 1.46
58 | CCNC(=O)[C@@H]1C[C@H](N)CN1C1CCN(c2ccccc2OC)CC1 | -43.9
59 | OC1(CNCCSCc2ccccc2)CCCNC1 (stereo not given) | 1.84
60 | CC(C)[C@H]1CN(C2Cc3ccccc3C2)C[C@@H]1NS(C)(=O)=O | -16
61 | CN1CCN(Cc2ccc(-c3ccc(-c4ccn[nH]4)cc3)nc2)CC1 | 3.61
62 | Cc1cc(F)ccc1CN1CCCC(O)(CN2CCCC2)C1 (stereo not given) | -5.19
63 | COc1ccc(C2(C(=O)N3CC(c4cccnc4)C3)CC2(C)C)cc1 (stereo not given) | 12.3
64 | Cc1ccccc1C(=O)N1CCOC2(CNCCOC2)C1 (stereo not given) | -16.5
65 | COc1ccc(-c2cc(C3CCCCCN3S(=O)(=O)N(C)C)on2)cc1 (stereo not given) | 2.24
66 | Cn1ccnc1CN1CCCN(C(=O)c2ccc3cc[nH]c3c2)CC1 | -6.44
67 | Cc1ccccc1C1(C(=O)NCCN2CCC(C)CC2)CCOCC1 | 3.57
68 | Cc1nc(C2CCCN2CC(=O)NCCOc2ccc(F)cc2)no1 (stereo not given) | -9.63
69 | Cc1cccc(N2CCN(CCNC(=O)C(C)n3cncn3)CC2)c1 (stereo not given) | -1.91
70 | CC(C)(C#N)C(=O)N1CCCC(c2cc(C(F)(F)F)[nH]n2)C1 (stereo not given) | -5.67
71 | CN1CCOC(CN(C(=O)CC2CCCC2)c2nccs2)C1 (stereo not given) | -3.78
72 | N#Cc1ccc(S(=O)(=O)NC(=O)C2CC2)c(C(F)(F)F)c1 | -11.1
73 | CC(C)n1cc(CN2CCCN(C(=O)c3cc(Cl)c[nH]3)CC2)cn1 | -10.9
74 | CCOc1ccc(Cl)cc1C1CCCCN1 (stereo not given) | 9.15
75 | O=C(c1cccc(Cl)c1)N1CCCn2c(CN3CCCCC3)nnc2C1 | 4.01
76 | O=C(CC1CC1)N1CCO[C@H]2[C@H](OCCCn3cccn3)CC[C@@H]21 | 6.23
77 | CC(C)NCC1OCCc2cn(C)nc21 (stereo not given) | 9.91
78 | CC(C)COCC1CN(Cc2ccc3c(c2)OCO3)Cc2ncn(C)c21 (stereo not given) | -10.7
79 | CN(C)CCOCc1cncc2c1CCN(C(=O)C1CCOCC1)C2 | -1.87
80 | c1ccc(CN2CCOC3CNCC[C@H]32)cc1 (stereo not given in full) | 6.31
